Measured values published in ChEMBL document CHEMBL4052804, “Design and synthesis of piperazine acetate podophyllotoxin ester derivatives targeting tubulin depolymerization as new anticancer agents” (Bioorg Med Chem Lett, 2017).
Active and inactive are the calls of the source. The calls are words filed in the database; no cut-off is given here.

What was measured:
Homo sapiens = species on record: Homo sapiens; assay: Induction of tubulin depolymerization in human MCF7 cells at 1 uM after 12 hrs by DAPI staining based confocal microscopic analysis; type: cell-based
HeLa = assay: Cytotoxicity against human HeLa cells after 24 hrs by MTT assay; type: functional, cell-based
How it was run: (§1)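 In vitro antiproliferative screen by MTT assay against human MCF-7 breast, HeLa cervical, A549 lung adenocarcinoma and HepG-2 hepatoma cells. Output is the IC50.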

A549 = assay: Cytotoxicity against human A549 cells after 24 hrs by MTT assay; type: functional, cell-based; details: A549, 24 h; how it was run: as §1
L02 = assay: Cytotoxicity against human L02 cells after 24 hrs by MTT assay; type: cell-based; details: L02, 24 h
How it was run: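 Normal human liver L02 cells were tested at multiple concentrations in an MTT assay. Output is the median cytotoxic concentration (CC50).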

MCF7 = assay: Cytotoxicity against human MCF7 cells after 24 hrs by MTT assay; type: functional, cell-based; details: MCF7, 24 h; how it was run: as §1
HepG2 = assay: Cytotoxicity against human HepG2 cells after 24 hrs by MTT assay; type: functional, cell-based; details: HepG2, 24 h; how it was run: as §1

SMILES | Activity (Homo sapiens) | IC50 (HeLa) [µM] | IC50 (A549) [µM] | IC50 (L02) [µM] | IC50 (MCF7) [µM] | IC50 (HepG2) [µM]
CC(=O)O[C@H]1C(=O)[C@@]2(C)[C@H]([C@H](OC(=O)c3ccccc3)[C@]3(O)C[C@H](OC(=O)[C@H](O)[C@@H](NC(=O)c4ccccc4)c4ccccc4)C(C)=C1C3(C)C)[C@]1(OC(C)=O)CO[C@@H]1C[C@@H]2O | inactive |  |  |  |  | 
COc1cc([C@@H]2c3cc4c(cc3[C@H](OC(=O)CN3CCN(c5ccccc5Cl)CC3)[C@H]3COC(=O)[C@H]23)OCO4)cc(OC)c1OC |  | 11.3 | 8.47 | > 100 | 9.98 | 17.7
COc1cc([C@@H]2c3cc4c(cc3[C@H](OC(=O)CN3CCN(C(c5ccc(F)cc5)c5ccc(F)cc5)CC3)[C@H]3COC(=O)[C@H]23)OCO4)cc(OC)c1OC |  | 9.54 | 13.2 | > 100 | 6.23 | 7.04
COc1cc([C@@H]2c3cc4c(cc3[C@@H](O[C@@H]3O[C@@H]5CO[C@@H](C)O[C@H]5[C@H](O)[C@H]3O)[C@H]3COC(=O)[C@H]23)OCO4)cc(OC)c1O [ETOPOSIDE] |  | 1.58 | 6.21 | 7.75 | 2.08 | 5.52
COc1cc([C@@H]2c3cc4c(cc3[C@H](OC(=O)CN3CCN(c5ccc([N+](=O)[O-])cc5)CC3)[C@H]3COC(=O)[C@H]23)OCO4)cc(OC)c1OC |  | 11 | 8.15 | > 100 | 9.6 | 6.87
COc1cc([C@@H]2c3cc4c(cc3[C@H](OC(=O)CN3CCN(c5ccc(C)cc5C)CC3)[C@H]3COC(=O)[C@H]23)OCO4)cc(OC)c1OC |  | 23.1 | 34.4 | 93.9 | > 50 | 45.8
COc1cc([C@@H]2c3cc4c(cc3[C@H](OC(=O)CN3CCN(C(c5ccccc5)c5ccc(Cl)cc5)CC3)[C@H]3COC(=O)[C@H]23)OCO4)cc(OC)c1OC (some centres not stated) |  | 12.2 | 14.2 | > 100 | 7.75 | 10.9
COc1cc([C@@H]2c3cc4c(cc3[C@H](OC(=O)CN3CCN(c5ccccc5)CC3)[C@H]3COC(=O)[C@H]23)OCO4)cc(OC)c1OC |  | 33 | 15.2 | 75.8 | 22 | 16.6
COc1cc([C@@H]2c3cc4c(cc3[C@H](OC(=O)CN3CCN(c5cccc(Cl)c5)CC3)[C@H]3COC(=O)[C@H]23)OCO4)cc(OC)c1OC |  | 8.3 | 9.26 | 99.3 | 9.87 | 13.5
COc1ccc(N2CCN(CC(=O)O[C@H]3c4cc5c(cc4[C@@H](c4cc(OC)c(OC)c(OC)c4)[C@H]4C(=O)OC[C@@H]43)OCO5)CC2)cc1 |  | 31.6 | 16.4 | 87.9 | 13.5 | 25.9
COc1cc([C@@H]2c3cc4c(cc3[C@H](OC(=O)CN3CCN(c5ccccc5F)CC3)[C@H]3COC(=O)[C@H]23)OCO4)cc(OC)c1OC |  | 18 | 9.8 | > 100 | 11.7 | 15.4
COc1cc([C@@H]2c3cc4c(cc3[C@H](OC(=O)CN3CCN(C(c5ccccc5)c5ccccc5)CC3)[C@H]3COC(=O)[C@H]23)OCO4)cc(OC)c1OC |  | 23.2 | 12.3 | 65.8 | 16.5 | 16.4
COc1cc([C@@H]2c3cc4c(cc3[C@H](OC(=O)CN3CCN(c5ccc(F)cc5)CC3)[C@H]3COC(=O)[C@H]23)OCO4)cc(OC)c1OC |  | 17.3 | 11.9 | > 100 | 8.49 | 12.6
COc1cc2c(c(OC)c1OC)-c1ccc(OC)c(=O)cc1[C@@H](NC(C)=O)CC2 | Active |  |  |  |  | 
COc1cc([C@@H]2c3cc4c(cc3[C@H](OC(=O)CN3CCN(c5cccc(C(F)(F)F)c5)CC3)[C@H]3COC(=O)[C@H]23)OCO4)cc(OC)c1OC |  | 6.82 | 10.8 | > 100 | 7.19 | 9.61
COc1cc([C@@H]2c3cc4c(cc3[C@H](OC(=O)CN3CCN(c5cccc(Cl)c5Cl)CC3)[C@H]3COC(=O)[C@H]23)OCO4)cc(OC)c1OC |  | 7.83 | 7.51 | 97.8 | 3.02 | 6.15
COc1ccccc1N1CCN(CC(=O)O[C@H]2c3cc4c(cc3[C@@H](c3cc(OC)c(OC)c(OC)c3)[C@H]3C(=O)OC[C@@H]32)OCO4)CC1 |  | > 50 | 28.6 | 90.7 | 48.2 | 34.2
COc1cccc(N2CCN(CC(=O)O[C@H]3c4cc5c(cc4[C@@H](c4cc(OC)c(OC)c(OC)c4)[C@H]4C(=O)OC[C@@H]43)OCO5)CC2)c1 |  | 36.7 | 23.2 | > 100 | 12.2 | 36.7
